Screening data (PubChem BioAssay)
G6PDH counter-1: inhibits Leuconostoc G6PDH, flagging false hits in G6PDH-based assays; Purified L. mesenteroides G6PDH, diaphorase/resazurin coupled fluorescence, 45 min; hit rate 0.12% among 200,000; inhibition, % at 5 µM; in the data active means inhibition above about 50%
PfG6PD inh: PfG6PD (Plasmodium falciparum) enzyme inhibition | PfGluPho enzyme, NADPH resazurin-diaphorase fluorescence | inhibition, % at 20 µM | hit rate 0.78% among 350,000;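 active means inhibition reaching at least a set limit at 20 µM in the primary screen, cut at about 59% in these data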;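 further: 0% = DMSO wells with substrate and 100% = DMSO wells lacking glucose-6-phosphate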
HKDC1 inh: inhibitors of human hexokinase HKDC1 | hit rate 0.16% among 340,000 | recombinant HKDC1, G6PDH/diaphorase resazurin coupled fluorescence | inhibition, % at 20 µM;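 active means inhibition above about 35% when tested at 20 µM, limit read from the data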;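 further: plate controls were DMSO wells with enzyme for no effect and DMSO wells lacking enzyme for full effect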
Target sequence (Q2TB90 whole entry, looked up): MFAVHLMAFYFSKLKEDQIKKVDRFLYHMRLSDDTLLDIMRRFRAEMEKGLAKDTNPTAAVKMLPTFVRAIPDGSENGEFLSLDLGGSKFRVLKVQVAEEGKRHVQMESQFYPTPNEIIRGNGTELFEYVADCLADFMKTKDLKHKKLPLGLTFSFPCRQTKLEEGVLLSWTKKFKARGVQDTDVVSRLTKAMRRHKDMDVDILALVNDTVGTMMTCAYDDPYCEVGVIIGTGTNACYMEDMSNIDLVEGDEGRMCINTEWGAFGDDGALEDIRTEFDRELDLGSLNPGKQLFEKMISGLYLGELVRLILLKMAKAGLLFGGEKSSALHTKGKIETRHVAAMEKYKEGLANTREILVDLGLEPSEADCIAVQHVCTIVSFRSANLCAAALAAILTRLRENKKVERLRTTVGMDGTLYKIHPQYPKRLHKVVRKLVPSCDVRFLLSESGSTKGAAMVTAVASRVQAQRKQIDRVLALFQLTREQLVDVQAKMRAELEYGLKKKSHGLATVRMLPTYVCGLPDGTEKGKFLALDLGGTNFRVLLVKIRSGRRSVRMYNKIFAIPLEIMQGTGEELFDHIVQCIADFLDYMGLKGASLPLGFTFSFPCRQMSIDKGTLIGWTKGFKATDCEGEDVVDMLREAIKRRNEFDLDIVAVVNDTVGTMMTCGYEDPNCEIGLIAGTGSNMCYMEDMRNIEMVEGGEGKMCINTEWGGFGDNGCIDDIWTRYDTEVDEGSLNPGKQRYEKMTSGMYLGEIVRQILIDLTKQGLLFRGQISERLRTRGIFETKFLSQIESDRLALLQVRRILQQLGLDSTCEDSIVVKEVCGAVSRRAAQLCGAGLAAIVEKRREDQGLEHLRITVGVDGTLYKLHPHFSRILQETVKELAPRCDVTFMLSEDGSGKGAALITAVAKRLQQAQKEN
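Material: recombinant HKDC1 hexokinase; Amount: HKDC1 at 5 µg/mL; Medium: Tris pH 8.0 buffer with MgCl2, Tween-20, BSA, BME; Schedule: 90 min reaction incubation at room temperature, dark; Technique: coupled resazurin fluorescence, excitation 525 nm, emission 613 nm.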
TbHK1 inh: blocks Trypanosoma brucei hexokinase 1 activity. hit rate 0.11% among 220,000. recombinant TbHK1, G6PDH-coupled NADH A340. inhibition, % at 10 µM. AID 1430;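 active means inhibition of 50% or more in the single-dose primary screen; inactive means inhibition below 50%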
Diaphorase inh: counter-screen for diaphorase-based assays: diaphorase inhibitors and chemical oxidizers; AID 1217; diaphorase resazurin-to-resorufin fluorescence, NADH, 16 min; bacterial (C. kluyveri) enzyme, not human; inhibition, % at 20 µM; hit rate 0.69% among 190,000;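 active means primary screen inhibition at 20 µM above a set limit, cut at about 50% in these data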;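 further: plate controls were DMSO with full reaction for no effect and wells lacking NADH for full effect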
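System: Diaphorase enzyme from Clostridium kluyveri | Amount: Enzyme working solution with 0.14 U/mL diaphorase | Benchmarks: No-NADH positive control and DMSO neutral control | Signal: Fluorescence of resorufin formed from resazurin, Ex 544/Em 590 nm | Schedule: 16-min room-temperature incubation before reading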
G6PDH counter-2: inhibits Leuconostoc G6PDH, counter-screen for TbHK1 inhibitors; shares compounds with TbHK1 inh; purified G6PDH, NADH absorbance, 1 h; inhibition, % at 10 µM; hit rate 7% among 210; AID 2516;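 active means at least 50% inhibition in the glucose-6-phosphate dehydrogenase coupled counterscreen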
TbHK1 rescreen: T. brucei hexokinase 1 inhibition, rescreen; shares compounds with TbHK1 inh; recombinant TbHK1, G6PDH-coupled NADH A340 absorbance; inhibition, % at 10 µM; hit rate 10% among 210; AID 2560;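 active means inhibition of at least 50% in both of the two screening runs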;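 further: 0% and 100% set by the maximum and minimum signal control wells on each plate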
Starred values were filed as active, the others as inactive; . = not tested or not shown; ! = not active in a repeat. A selection: hits, their analogues and other compounds. The true share with any hit is near 1.3%.

SMILES	G6PDH counter-1	PfG6PD inh	HKDC1 inh	TbHK1 inh	Diaphorase inh	G6PDH counter-2	TbHK1 rescreen
CN1C(=O)C(Cl)(Cl)C(=O)c2ccccc21	24.9	44.1	-7.0	75.0*	76.3*	32.9	32.7
CCOC(=O)N1CCN(CCC(=O)Nc2ccc(F)c(F)c2)CC1	.	10.6	-1.0	.	.	.	.
CC(C)C(O)P(=O)(OCc1ccccc1)c1ccc(N(C)C)cc1 (centres undefined)	5.9	-4.6	-17.4	56.5*	5.8	-4.8	2.1
CCCc1c(C(=O)N/N=C(\C)CCc2ccccc2)nnn1-c1nonc1N	.	-8.4	1.9	.	.	.	.
O=C(O)C1CCCCC1C(=O)NCCCN1CCOCC1 (centres undefined)	8.9	-3.8	-4.4	51.0*	3.3	-7.1	-3.1
O=C(O)C1CCCCC1C(=O)NCCc1ccccc1 (centres undefined)	-3.7	7.1	-5.8	2.2	4.1	.	.
CCOc1ccc2c(c1)c(N=Nc1cccc(C(=O)O)c1)c(O)n2C	6.4	3.3	6.4	31.9	37.2	.	.
Cc1nn(C(C)C(=O)NCC2CCCO2)c(=O)c2cc3occc3n12 (centres undefined)	11.1	8.1	-3.0	3.4	8.0	.	.
CC1SCC(NC(=O)c2ccc(Cl)cc2)CS1 (centres undefined)	.	-5.0	-2.3	50.9*	.	-0.6	0.2
C#CCOCCOCCOCCNc1nc(N2CCN(C(=O)CCCCCCCCCCNC(=O)[C@H](CCCCN)n3cc(CCCC(=O)O)nn3)CC2)nc(N2CCN(C(=O)CCCCCCCCCCNC(=O)[C@@H]([C@H](C)O)n3cc(C)nn3)CC2)n1	.	8.8	0.1	.	.	.	.
COC1=CC(=O)C(O)=C(CCCCCCC/C=C/CCCCCCCC2=C(O)C(=O)C=C(OC)C2=O)C1=O	.	-26.7	31.1	.	.	.	.
Cc1ccc(S(=O)(=O)NNC(=S)NC(=O)c2ccc([N+](=O)[O-])cc2)cc1	-14.4	-10.5	-25.4	77.8*	27.0	-26.1	10.1
O=C(C1CCN(S(=O)(=O)c2cccc3nsnc23)CC1)N1CCc2ccccc2C1	10.1	16.6	7.5	53.6*	14.3	-30.3	-19.2
CC(=O)c1ccc(NC(=O)C2CC(c3ccc(F)cc3)=NO2)cc1 (centres undefined)	3.0	-2.4	-8.3	51.9*	-1.4	2.2	7.6
COC(=O)c1[nH]c(=O)c2ccccc2c1OCc1ccccc1	4.1	19.1	0.1	53.6*	26.4	-30.8	-27.4
c1ccc2c(CSc3ncnc4nc[nH]c34)cccc2c1	9.4	-16.7	19.6	0.8	31.3	.	.
O=c1cc(-c2ccccc2)[nH]n1-c1ccccc1	.	-6.5	4.0	.	.	.	.
CCOC(=O)c1nn(-c2ccccc2)c(=O)c2c(N)scc12	46.1	59.0	15.0	-8.6	35.5	.	.
CC(C)N(C(=O)[C@H]1C[C@H](CC(=O)NCCN2CCOCC2)C(=O)N2CCc3c([nH]c4cc(-c5ccco5)ccc34)[C@]12C)C(C)C	.	6.4	-6.8	.	.	.	.
Cc1c(Cl)cccc1N1C(=O)C2ON(c3ccccc3)C(c3cccnc3)C2C1=O (centres undefined)	3.4	-7.0	-0.6	51.0*	32.1	-25.8	-9.2
NC(=O)C1CCN(C(=O)c2cc(S(=O)(=O)N3CCOCC3)c(Cl)cc2Cl)CC1	2.1	8.6	-3.3	68.5*	7.5	-8.3	-2.6
Cc1ccccc1OCc1n(CC(=O)OC2CC(C)CCC2C(C)C)c2ccccc2[n+]1C (centres undefined)	2.1	-3.7	-5.4	75.6*!	-24.0	38.8	29.8
CC(Sc1nnnn1C)C(=O)Nc1ncc(Cl)cc1Cl (centres undefined)	.	-4.5	-6.3	.	.	.	.
Cc1c(NC(=O)CC(=O)Nc2c(C)n(C)n(-c3ccccc3)c2=O)c(=O)n(-c2ccccc2)n1C	10.5	-0.4	-6.9	74.2*	9.7	-4.9	4.1
CC(C)(C)OC(=O)NCC(=O)NCC(=O)OCc1ccccc1	-13.9	-24.2	3.7	53.5*	5.0	3.2	1.4
SMILES	G6PDH counter-1	PfG6PD inh	HKDC1 inh	TbHK1 inh	Diaphorase inh	G6PDH counter-2	TbHK1 rescreen
COc1ccc(NC2=NC3(CCCCC3)N=C(N)N2)cc1	4.5	-12.6	-9.4	62.0*	-5.3	19.1	12.8
NNC(=O)Cn1c(-c2nonc2N)nc2ccccc21	3.1	-6.8	-1.3	-6.3	12.1	.	.
CCN(CC)S(=O)(=O)c1ccc(C(=O)NCc2n[nH]c(=S)n2Cc2ccccc2)cc1	3.7	20.0	5.0	60.5*	19.9	-11.7	4.6
O=C(OCCN1C(=O)c2ccccc2C1=O)c1cnccn1	2.9	-11.5	-2.9	50.7*	25.1	-13.1	-0.5
CCOC(=O)N1CCC(NC(=O)CS(=O)(=O)Cc2nc(-c3ccccc3Cl)oc2C)CC1	.	-13.3	-5.2	.	.	.	.
CSc1nc2c(c(=O)[nH]1)CCCC2	0.1	7.6	-4.4	14.2	1.9	.	.
COc1cc(/C=C(\C#N)c2nc3c(s2)CCCC3)ccc1O	-2.3	.	.	53.7*	20.2	-48.4	87.7*
O=C(COc1ccc(Br)cc1)NNC(=S)NC(=O)c1ccccc1[N+](=O)[O-]	3.1	-22.2	-14.0	60.9*	44.5	-20.1	-6.1
O=C(CSc1ccccn1)Nc1ccc2c(c1)C(=O)c1ccccc1C2=O	10.1	19.8	14.9	8.5	8.9	.	.
CC1CCC(C(C)C)C(OC(=O)Cn2c(-c3ccc(Br)cc3)[n+](C)c3ccccc32)C1 (centres undefined)	-11.9	-24.2	-4.9	29.0	0.8	.	.
Nc1nonc1-c1nc2ccccc2n1CC(=O)N/N=C\c1ccc(-c2ccc(Cl)cc2)o1	0.6	0.1	1.0	52.2*	-4.5	108.5*	13.5
CCN(CCCNC(=O)CC(C(=O)N1CCc2ccccc21)n1ccnc1)c1ccccc1 (centres undefined)	11.0	8.3	-11.0	55.5*	16.7	-27.8	-7.4
CC(=O)Nc1ccccc1-c1ccccc1[N+](=O)[O-]	.	-5.7	-5.4	.	.	.	.
COc1ccc2c(=O)c(-c3nc(C)cs3)coc2c1	-30.8	3.5	1.7	-5.6	6.4	.	.
C=C(C)CN(CC)c1ccc(N2C(=O)CCCC2=O)cc1[N+](=O)[O-]	.	23.6	-3.6	.	.	.	.
C=CCn1c(COc2ccccc2F)nnc1SCC(=O)c1c[nH]c2ccccc12	-16.6	9.2	3.1	-2.9	13.6	.	.
COCCNC(=O)CSc1ccc(C)cc1	-0.5	-0.4	-2.5	-2.7	3.1	.	.
CC12CCC(C(=O)NC(c3ccccc3)c3ccccc3)(OC1=O)C2(C)C (centres undefined)	4.4	-0.1	4.0	60.6*	6.7	-6.7	3.8
O=C(/C=C/c1ccc(Br)cc1)NCCCn1ccnc1	.	2.8	-6.1	.	.	.	.
COc1ccccc1-c1nnn(CC#N)n1	-4.3	-15.5	-9.7	52.3*	13.7	-6.2	-4.2
CCOP(=O)(OCC)C(NC(=O)C(F)(F)F)c1ccccc1 (centres undefined)	-2.5	-7.4	7.2	2.6	1.5	.	.
c1ccc(-c2nnc(CN3CCCc4ccccc43)o2)cc1	4.5	12.9	-1.2	-1.9	-0.1	.	.
COc1cc(-c2noc(CCC(=O)Nc3cccnc3)n2)cc(OC)c1OC	1.2	1.2	5.8	54.3*	8.6	-8.6	1.1
